Measured values reported in article PMC5435512 (Pain, 2017).

How the values were obtained:
[1] = test system: tibial nerve mitochondrial respiration; test: Mitochondrial bioenergetics; type: in vivo, mice
Summary of the method: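 Tibial nerves were run in an islet-capture XF24 plate in XF medium with 5.5 mM glucose, 0.5 mM pyruvate and 1 mM glutamine. Oligomycin (12 μM), FCCP (20 μM) and rotenone/antimycin A (20 μM each) were injected in sequence, with 4 cycles (3-min mix/3-min wait/4-min measure) at baseline and after each injection. Basal, ATP-linked, proton leak, maximal and non-mitochondrial OCR were derived.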

[2] = test system: rat DRG neurons; test: Mitochondrial movement in cultured DRG neurons; type: cell-based; settings: rat DRG neuron cultures, 3 hours
Summary of the method: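 Commercial DRG neurons were cultured 5–7 days, then given BacMam 2.0 GFP mitochondrial label 24 h before treatment. […] Live imaging was done at 37°C in CO2-independent Hibernate E medium that still contained the drugs, and mitochondrial movement was scored.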

[3] = test system: DRG neurons; test: Mitochondrial bioenergetics in DRG neurons isolated from treated mice; type: in vivo
Summary of the method: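 Cells were cultured overnight in an XF24 plate in Ham's F10 + N2, switched to XF medium 1 h before the run. Injections: oligomycin 2 μM, FCCP 4 μM, rotenone/antimycin A 2 μM each. Cycles: 2-min mix/3-min wait/2-min measure ×3. OCR was normalised to protein; basal, ATP-linked, leak and maximal respiration were derived.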

[4] = test system: IENF density; test: Intra-epidermal nerve fiber; type: in vivo, mice
Summary of the method: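 Plantar hind-paw biopsies were cut as 25 μm frozen sections and stained for PGP9.5 and collagen IV, then imaged by confocal. IENFs crossing the dermal–epidermal junction were counted per mm of epidermis. Five random images per mouse, 4 mice/group, blinded analysis.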

[5] = test system: HDAC1-9; test: HDAC enzyme assays, other isoforms; type: biochemical
Summary of the method: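 Test compound was diluted in 50 mM HEPES pH 7.4, 100 mM KCl, 0.001% Tween-20, 0.05% BSA and 20 μM TCEP, then preincubated 24 h with recombinant HDAC enzyme. Substrate at Km, with trypsin, was then added: acetyl-lysine tripeptide for HDAC1/2/3/6, trifluoroacetyl-lysine tripeptide for HDAC4/5/7/8/9. […] release was read over 30 min and the linear rate taken. IC50 came from a 4-parameter fit.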

[6] = test system: α-tubulin acetylation in SK-N-BE2 cells; test: Western blot of acetylated α-tubulin in SK-N-BE2 cells; type: cell-based; settings: 5 hours
Summary of the method: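 SK-N-BE2 cells grown to 70% confluence, then exposed 5 h to test compound in DMSO (0.1% DMSO final in all wells). Cells PBS-washed, lysed in cold RIPA buffer with protease inhibitors and PMSF, sonicated, and centrifuged. Supernatants immunoblotted for acetylated α-tubulin (mouse monoclonal) and, as a non-HDAC6 substrate, histone H2BK5ac (rabbit polyclonal).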

[7] = test system: histone acetylation in SK-N-BE2 cells; test: Western blot of histone acetylation; type: cell-based; settings: 5 hours, 3 nM to 10 μM
Summary of the method: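 SK-N-BE2 cells at 70% confluence were treated 5 h with test compound at 3 nM–10 μM final, with DMSO 0.1% total. Cells were washed in cold PBS and lysed in RIPA with protease inhibitors/PMSF, 10 min on ice. Lysates were sonicated and centrifuged. Supernatants were immunoblotted for histone H2BK5ac (rabbit polyclonal) and acetylated α-tubulin (mouse monoclonal).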

[8] = In vivo pharmacokinetics in mice; settings: 5 mg/kg i.p.
Summary of the method: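 Mice were fasted overnight and given a single 5 mg/kg i.p. dose in 10% dimethylacetamide + 10% Solutol HS 15 in saline. Retro-orbital blood was taken at 5, 15, 30 min and 1, 2, 4, 8, 24 h. Plasma was spun at 2,000 × g, 5 min, 4°C. Levels were measured by LC-MS/MS against a standard curve in mouse plasma, then PK parameters calculated; n=3/group.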

[9] = test system: cisplatin-induced mechanical allodynia; test: Von Frey test, cisplatin-induced mechanical allodynia in mice; type: in vivo
[10] = test system: paclitaxel-induced mechanical allodynia; test: Von Frey test, paclitaxel-induced mechanical allodynia in rats; type: in vivo; settings: 3 mg/kg oral twice daily for 7 days, last day tested
[11] = test system: GFAP expression; test: GFAP immunofluorescence in spinal cord dorsal horn; type: in vivo; settings: cisplatin-treated mice, 3 doses of 10 mg/kg
[12] = test system: cisplatin-induced numbness; test: Adhesive removal test; type: in vivo; settings: mice, treatment starting after 2 rounds of cisplatin, tested in week 5
Summary of the method: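 Test compound in 20% 2-hydroxypropyl-β-cyclodextrin + 0.5% hydroxypropyl methylcellulose in water, given i.p. at 3 or 10 mg/kg. A round adhesive patch was placed on the plantar hind paws. Time to a behavioural response (shaking, attempted removal) was recorded within a 15-minute test.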

[13] = test system: α-tubulin acetylation; test: Western blot of acetylated α-tubulin in tibial nerves; type: in vivo; settings: mice, saline or cisplatin followed by 11 doses
Summary of the method: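 Tibial nerves were first run in an XF24 OCR assay (XF medium with 5.5 mM glucose, 0.5 mM pyruvate, 1 mM glutamine). The same nerves were then western-blotted for acetylated α-tubulin with a rabbit monoclonal.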

[14] = test system: Cox IV, SDHA and VDAC; test: Western blot of mitochondrial proteins in tibial nerves; type: in vivo, mice; settings: 2 rounds of cisplatin and 11 injections
[15] = test system: cisplatin-induced spontaneous pain; settings: cisplatin-treated mice, 2 weeks of daily treatment
[16] = test system: HDAC6 compared with Class I HDACs; settings: 42; cited from earlier work

N.N.[Cl][Pt][Cl] [cisplatin, Cisplatin, reference compound]
mitochondrial respiration in tibial nerves ([1]; mice, 2 cycles of cisplatin 2.3 mg/kg i.p. x 5 days): significantly decreased mitochondrial respiration
percentage of moving mitochondria ([2]; cisplatin 80 μM, vs vehicle): decreased the percentage of moving mitochondria
mitochondrial bioenergetics in DRG neurons ([3]; mice, 2 rounds of cisplatin): overall decrease in mitochondrial bioenergetics
IENF density in plantar surface of the paw ([4]; mice, 2 cycles of cisplatin): reduced the IENF density

ACY-1083
inhibitory activity against other enzymes [5]: negligible inhibitory activity against other enzymes
selectivity for HDAC6 over all other HDAC isoforms tested ([5]; HDAC1-9): 260 fold
selectivity towards HDAC6 in cells (α-tubulin vs histone acetylation) [6]: over 300 fold
concentration at which the increase in α-tubulin acetylation starts ([6]; 3 nM to 10 μM): 30 nM
concentration at which an effect on histone acetylation is evident [7]: 10 µM
biologically active plasma exposure after dosing [8]: 8 hours
half-life (T1/2) [8]: 3.5 h
maximum plasma concentration (Cmax) [8]: 936 ng/mL
mechanical sensitivity in the absence of cisplatin treatment ([9]; 10 mg/kg): did not alter mechanical sensitivity
time after the first dose at which the effect was first detected ([9]; 10 mg/kg i.p.): 24 h
effect of a second round of 7 daily injections on mechanical allodynia ([9]; 10 mg/kg, 7 days, 7 days rest): transiently reversed cisplatin-induced mechanical allodynia again
prevention of development of mechanical allodynia ([9]; administered i.p. 1 hour prior to each dose of cisplatin): capable of preventing the development of mechanical allodynia
persistence of the protective effect after the last dose [10]: ≥ 3 days
GFAP expression in dorsal horn of spinal cord [11]: normalized GFAP expression to levels comparable to saline-treated animals
cisplatin-induced numbness: time to respond to adhesive patch [12]: normalized the response time
α-tubulin acetylation in tibial nerves [13]: increased α-tubulin acetylation
mitochondrial respiration in tibial nerve of cisplatin-treated mice ([1]; 2 cycles of cisplatin followed by 11 doses): normalized all aspects of the cisplatin-induced decrease in mitochondrial respiration
mitochondrial bioenergetics in tibial nerve, treatment alone ([1]; mice without cisplatin, 11 doses): did not have any effect on mitochondrial bioenergetics
Cox IV levels in tibial nerve of cisplatin-treated mice [14]: normalized Cox IV levels
percentage of moving mitochondria, co-administration with cisplatin ([2]; 100 nM with cisplatin 80 μM): prevented this cisplatin-induced decrease in mitochondrial transport
mitochondrial bioenergetics in DRG neurons of cisplatin-treated mice ([3]; 2 rounds of cisplatin and 11 injections): did not detect a similar recovery
mitochondrial bioenergetics in DRG neurons, treatment alone ([3]; mice without cisplatin, either time point): did not have any effect on mitochondrial bioenergetics in DRG neurons
mitochondrial bioenergetics in DRG neurons of cisplatin-treated mice ([3]; two weeks of treatment, 2 weeks after the last dose): significant recovery of mitochondrial bioenergetics
IENF density in cisplatin-treated mice, prolonged regimen ([4]; 2 cycles of cisplatin and 11 doses): completely reversed the cisplatin-induced loss of IENFs
IENF density in cisplatin-treated mice, short-term treatment ([4]; short-term treatment): had no effect on IENF density
spontaneous pain: preference for retigabine-paired light chamber [15]: did not develop a preference for the retigabine-paired light chamber

O=C(CCCCCCNC(=O)c1cnc(N(c2ccccc2)c2ccccc2)nc1)NO [ACY-1215, Ricolinostat, reference compound]
persistence of the beneficial effect after completion of treatment ([9]; 30 mg/kg oral daily for two weeks, last time point tested): still present one week after completion of treatment
selectivity against HDAC6 compared with Class I HDACs [16]: over 10 fold
